# According to ChEMBL document CHEMBL1938262, “A specific protein disorder catalyzer of HIV-1 Nef” (Bioorg Med Chem, 2011):
# The source made the active and inactive calls. No cut-off for these calls is given here.
# Tests used:
# [1] = Inhibition of HIV1 Nef (56-206)/SH3 domain of GST-Hck expressed in Escherichia coli BL21 DE3 complex formation at […] after 1 hr by high-mass MALDI TOF analysis
# In short: (§1)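 Nef core (56–206) and Hck SH3 were expressed in E. coli BL21 DE3 as GST fusions, thrombin-cleaved and gel-filtered. Nef was preincubated 1 h at rt with compound from DMSO stocks (up to 5 mM stock), then SH3-Hck was added for 1 h at rt. Samples were cross-linked 1 h, mixed with sinapinic acid matrix and analysed by high-mass MALDI-TOF in triplicate. IC50 comes from % complex versus log concentration.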
# [2] = Induction of HIV1 GST-Nef-mVenus proteolysis after 30 mins preincubation measured after 60 mins by cleavage enzyme-cytometric bead array method in presence of HIV1 protease; design: species or system Human immunodeficiency virus 1
# In short: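 CE-CBA: a GST-Nef-mVenus reporter is immobilized on anti-GST antibody beads and cleaved by HIV protease. Cleavage is followed as loss of bead fluorescence by flow cytometry. Values are normalized to the DMSO control (0% cleavage) and intrinsic bead fluorescence (100%). Relative EC50 is reported as mean ± SEM of three independent experiments.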
# [3] = Solubility of the compound; type: physicochemical
# [4] = Inhibition of HIV1 Nef (56-206)/SH3 domain of GST-Hck expressed in Escherichia coli BL21 DE3 complex formation after 1 hr by high-mass MALDI TOF analysis; in short: as §1
# [5] = Cytotoxicity against african green monkey COS7 cells assessed as cell viability up to 40 uM after 70 hrs; type: cell-based, COS-7; conditions: chlorocebus aethiops, read-out: Activity
# [6] = tested on: Protein Nef (Human immunodeficiency virus type 1); test: Decrease in aggregation temperature of HIV1 His-tagged Nef at 10 to 200 uM by thermal protein denaturation assay (reference value: 58.83 +/- 0.25 degC)
Compound,inhibition [1],EC50 [2],solubility [3],IC50 [4],viability at 70 h [5],T [6]
CC(C)(C)c1ccc(-c2ccc(OCC(=O)Nc3cccc(C(=O)O)c3)cc2)cc1,Active,34.3 µM,Insoluble,15.9 µM,73%,–
COC(=O)c1cccc(NC(=O)COc2ccc(-c3ccc(C(C)(C)C)cc3)cc2)c1,–,–,Insoluble,–,–,–
CC(C)(C)c1ccc(OCC(=O)Nc2cccc(C(=O)O)c2)cc1,Active,109 µM,–,> 50 µM,86.6%,50.3 °C
